# Rev-erbA mod – modulators of Rev-erb alpha DNA binding, primary screen, biochemical, FITC-DNA, fluorescence polarization, uHTS. 370,000 compounds, 0.79% hits. activity, % at 10 µM. Rev-erbα–FITC-DNA binding, 90 min. Nuclear receptor subfamily 1 group D member 1 (Homo sapiens), P20393;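 active means activity above about 14%, limit read from the data; passing the limit was not always enough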
# NR2E3 ag-1 – NR2E3 agonists in two-hybrid cells, primary screen, cell-based, luminescence, CHO-S, Gal4-NCOR/VP16-NR2E3; Photoreceptor-specific nuclear receptor (Homo sapiens), Q9Y5X4; luciferase; inhibition of corepressor binding, % at 3.98 µM; 360,000 compounds, 0.35% hits;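 active means inhibition above the mean of all tested compounds plus 3 SD, cut at about 70% in these data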;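 further: higher means lower luciferase signal from less NR2E3 corepressor binding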
# Target sequence (Q9Y5X4 whole entry, looked up, the tested form may be a part): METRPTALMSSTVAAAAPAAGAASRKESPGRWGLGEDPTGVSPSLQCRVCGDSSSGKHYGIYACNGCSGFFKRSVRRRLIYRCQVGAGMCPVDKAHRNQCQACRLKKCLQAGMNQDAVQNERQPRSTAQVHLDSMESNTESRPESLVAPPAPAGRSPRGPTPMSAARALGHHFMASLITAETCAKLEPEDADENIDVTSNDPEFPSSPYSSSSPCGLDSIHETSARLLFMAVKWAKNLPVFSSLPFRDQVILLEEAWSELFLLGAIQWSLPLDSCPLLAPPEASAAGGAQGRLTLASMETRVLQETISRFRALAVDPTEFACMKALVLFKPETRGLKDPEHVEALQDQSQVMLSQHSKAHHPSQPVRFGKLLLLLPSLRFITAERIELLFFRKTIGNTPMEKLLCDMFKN
# NR2E3 ag-2 – inhibitors of NR2E3-RetCOR corepressor binding, primary screen, NR2E3 agonist project, biochemical, TR-FRET, GST-NR2E3, biotin-RetCOR | Photoreceptor-specific nuclear receptor (Homo sapiens), Q9Y5X4 | 1536-well | inhibition of corepressor binding, % at 4.78 µM | 320,000 compounds, 0.12% hits | AID 2300, 2010;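 active means percent inhibition above the cutoff of mean plus 3 SD of all tested compounds, set per screening campaign, cut at about 20% in these data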
#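 Test system – NR2E3–RetCOR corepressor complex · Quantity – NR2E3 fusion 1.35 nM · Buffer or medium – Tris pH 7.5 · Incubation – Compound–protein incubation for 5 h at 4 °C · Technique – TR-FRET, Eu(K)-anti-GST donor, streptavidin-D2 acceptor, ex 340, em 617/671 nm · Evaluation – percent inhibition of 671/617 nm emission ratio versus biotin and DMSO controls · Plate – 1536-well format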
# PG9 Ab binder – binders of HIV-1 gp120 antibody PG9, primary screen, biochemical, TR-FRET. 360,000 compounds, 0.43% hits. TR-FRET gp120-PG9 antibody binding. inhibition, % at 6.7 µM. HIV-1 gp120 / PG9 antibody interaction; in the data active means inhibition above about 8.5%
# NR1D1 mod conf – modulators of Rev-erb alpha DNA binding, confirmation, biochemical, FITC-DNA, fluorescence polarization, single point; 90 min; AID 1259319, 2017; activation, % at 25 µM; 3,000 compounds, 61% hits; shares compounds with Rev-erbA mod;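 active means activation at or above a set limit, or at least 3 SD above the negative control mean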
# RORg DNA counter – modulation of RORgamma DNA binding, dose response, counter-screen for Rev-erb alpha modulator project, biochemical, fluorescence polarization, FITC-DNA | purified RORgamma protein-FITC-DNA binding | 910 compounds, 8% hits | AID 1259320, 2017 | IC50, µM | shares compounds with Rev-erbA mod;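 active means Compounds whose fitted half-maximal concentration for disrupting protein-DNA binding is below 10 micromolar; the record names Rev-erb in its text, so the target is in doubt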
# Hits are given with their value; . = inactive; / = no result given. Compounds with a hit are over-represented: about 1.5% of the library has one in this group of screens.
SMILES,Rev-erbA mod,NR2E3 ag-1,NR2E3 ag-2,PG9 Ab binder,NR1D1 mod conf,others
CN(C)c1ccc(-c2nnn(CC(=O)NCc3ccc4c(c3)OCO4)n2)cc1,15,.,.,.,.,
CCOC(=O)/C(C#N)=C\c1ccc(OCC(=O)Nc2ccc(C)cc2C)c(OC)c1,27.6,.,.,.,20.9,
COc1cccc(C(=O)CSc2nnc(-c3cc(OC)cc(OC)c3)o2)c1,27,.,.,.,36,RORg DNA counter=.
Cc1cccc2cc(C#N)c(NCCNC(=O)NC3CCCCC3)nc12,62.2,.,.,.,31.2,RORg DNA counter=.
CCc1nnc(NC(=O)CSc2nc(-c3ccc(F)cc3)cc(-c3ccccc3)c2C#N)s1,37.7,.,/,.,.,
COc1ccc(CNC(=O)c2ccc(-c3ccccc3)cc2)cc1,/,.,.,.,/,
Cc1cccc(Cc2cnc(N3C(=N)SC(c4ccccc4)C3=O)s2)c1 (stereo not given),.,.,.,.,/,
O=c1[nH]c(=O)n(CCc2ccc(F)cc2)c(O)c1C=NCc1ccc2c(c1)OCO2,21.0,.,.,.,26.3,
Cc1nc(N2CCN(c3ccccn3)CC2)c2c(C)c(C(=O)N3CCN(c4ccc(F)cc4)CC3)sc2n1,19.8,.,.,.,.,
CCOC(=O)CSc1nc(N)c(C#N)c(-c2cccs2)c1C#N,16.1,.,.,.,21.3,
COc1ccc(C(=O)Nc2ccc(C(F)(F)F)n(C)c2=O)cc1,47,.,.,.,32,RORg DNA counter=.
COc1ccccc1Oc1ncnc2sccc12,.,.,.,.,/,
FC(F)(F)c1cc(CNC2CCC23CCCCC3)ccc1Cl (stereo not given),.,/,/,/,/,
Cc1ccc(N(C)c2nc(N)nc(N)c2N=O)cc1,.,/,/,.,/,
CSCCCNC(=O)C1CCN(S(=O)(=O)c2ccc3[nH]c(=O)oc3c2)CC1,.,/,/,/,/,
CCOC(=O)N1CCC(NC(=O)C2=CCN(S(=O)(=O)c3ccc(OC)cc3)CC2)CC1,.,.,.,.,/,
COc1cccc2c1Oc1ncccc1N(C(=O)CCC(=O)NCc1ccccc1Cl)C2,.,.,.,.,/,
O=C(Nc1ccc2c(c1)C(=O)NC2=O)c1ccc2ncsc2c1,57,.,.,.,54,RORg DNA counter=6
CCNC(=O)CCC/C=C\C[C@@H]1[C@@H](/C=C/[C@@H](O)CCc2ccccc2)[C@H](O)C[C@@H]1O,.,/,/,/,/,
C(=Nc1ccccc1)c1ccc[nH]1,.,.,/,.,/,
Cc1cccc(CS(=O)(=O)c2ncc(Cl)c(C(=O)Nc3nnc(C(C)C)s3)n2)c1,/,.,.,/,/,
CC(NC(=O)c1ccccc1NC(=O)c1ccco1)c1ccccc1 (stereo not given),21.0,.,.,.,21.7,
O=c1c2cc(Br)ccc2[nH]c(=S)n1Cc1ccccc1,39,.,.,.,18,
CC(C)CNc1ncnc2c1ncn2[C@H]1CN(CCN2CCOCC2)C[C@@H](CO)O1,.,.,/,.,/,
O=C(COC(=O)c1ccccc1)Nc1ncc([N+](=O)[O-])s1,.,.,/,.,/,
SMILES,Rev-erbA mod,NR2E3 ag-1,NR2E3 ag-2,PG9 Ab binder,NR1D1 mod conf,others
COC(=O)C[C@@H]1CC[C@H]2[C@H](COc3ccc(NC(=O)c4ccc(OC)cc4)cc3C(=O)N2C)O1,.,/,/,/,/,
CCOC(=O)N1CCC(NC(=O)c2cc3c(-c4ccc(Cl)cc4)nn(C)c3s2)CC1,20,.,.,.,19,
CCOc1ccc(CNS(=O)(=O)c2c(C)nc3sccn3c2=O)cc1OC,.,.,.,.,/,
CCOC(=O)Cc1csc(/N=C/c2c(O)n(-c3ccc(C)c(C)c3)c(=O)c3ccccc23)n1,22.6,.,.,.,.,
COC(=O)[C@]12C[C@H](CC(=O)N3CCN(C(=O)c4ccco4)CC3)C(=O)N(Cc3ccccc3)C1=C[C@H](COCc1ccccc1)O[C@@H]2C,.,/,/,/,/,
O=C1CCCN1CCCNc1nc2c(S(=O)(=O)c3ccc(Br)cc3)nnn2c2ccccc12,31,.,.,.,.,
CCOC(=O)C1CCN(S(=O)(=O)c2ccc3[nH]c4c(c3c2)CCCC4)CC1,.,.,.,.,/,
Clc1ccc([C@H]2OC[C@@]3(CNC4CCCCC4)CS[C@H](c4ccc(Cl)cc4)N23)cc1,.,/,/,/,/,
CCOc1ccc(-c2cc(C(=O)OC)nc3c2c(=O)n(C)c(=O)n3C)cc1,39,.,.,.,.,
CCc1nc(SCC(=O)NC2CCCC2)c2oc3ccccc3c2n1,39,.,.,.,56,RORg DNA counter=.
C[C@@H]1CCN(C2CC2)S(=O)(=O)c2ccc(N3CCC[C@@H]3C)cc2O1,.,/,/,/,/,
O=C(CCSc1nnc2scc(-c3ccccc3)n12)Nc1nc(-c2ccccc2)ns1,24,.,.,.,46,RORg DNA counter=.
COc1ccc(C(=O)Nc2cccc(OC)c2)cc1,.,.,.,.,/,
O=C(CSc1nnc(-c2ccccc2NC(=O)c2ccccc2)o1)OC1CCCCC1,108.4,.,.,.,.,
CCOC(=O)c1c(C2CC2)csc1NC(=O)COC(=O)c1cnc(Cl)c(Cl)c1,81.0,.,.,.,80.3,RORg DNA counter=.
COc1ccc(C(=O)Nc2nc(-c3ccccc3)c(C(C)=O)s2)c(OC)c1,25,.,.,.,.,
COC(=O)C1CCN(c2cc(=O)n(-c3ccc(OC)cc3)c(=O)[nH]2)CC1,.,.,.,.,/,
Cc1nc(SCc2nc3c(F)cccc3[nH]2)c2oc3ccccc3c2n1,29.8,.,/,.,38.5,RORg DNA counter=.
O=S(=O)(c1ccccc1)N1CCN(c2nc(-c3cccs3)nc3ccccc23)CC1,/,/,.,/,/,
COc1ccc2oc(C(=O)Nc3nc4ccc(S(C)(=O)=O)cc4s3)c(C)c2c1,31,.,.,.,.,
O=C(CSc1nc2ccccc2c(=O)n1-c1ccc(F)cc1)Nc1cc(S(=O)(=O)N2CCOCC2)ccc1Cl,65,.,.,.,34,RORg DNA counter=.
Cc1ccc(-n2c(SCc3cccc(F)c3)nc3sc4c(c3c2=O)CCCC4)cc1,.,/,/,/,/,
CCOC(=O)c1c(NC(=O)c2ccc(S(=O)(=O)N3CCOCC3)cc2)sc2c1CC(C)(C)NC2(C)C,42,.,.,.,.,
O=C(Nc1nnc(-c2ccc(F)cc2)s1)C1CCN(S(=O)(=O)c2ccc(Cl)cc2)CC1,121.1,.,.,.,.,
CCCCCCCCN1CN2Cc3cc(F)ccc3C2CS1(=O)=O (stereo not given),.,/,/,/,/,
CCCc1cc(=O)oc2cc(C)cc(OC(C)C(=O)NCc3ccncc3)c12 (stereo not given),23,.,.,.,21,
CO[C@H]1O[C@H](CNC(=O)N(CCCl)N=O)[C@@H](O)[C@H](O)[C@H]1O,.,/,/,/,/,

# Assay outcomes as filed in PubChem.
